Results taken from ChEMBL document CHEMBL3526004, “Interaction of silymarin flavonolignans with organic anion-transporting polypeptides” (Drug Metab Dispos, 2013).

Tests used:
[1] = target: T1, Solute carrier organic anion transporter family member 2B1 (Homo sapiens, UniProt O94956); test: Inhibition of OATP2B1 (unknown origin) expressed in MDCK2 cells assessed as reduction of [3H]estrone-3-sulfate uptake at 10 uM after 3 mins by beta-counting; type: ADME, cell-based; conditions: mdck-ii, 0.05 h
T1 sequence (O94956 whole entry): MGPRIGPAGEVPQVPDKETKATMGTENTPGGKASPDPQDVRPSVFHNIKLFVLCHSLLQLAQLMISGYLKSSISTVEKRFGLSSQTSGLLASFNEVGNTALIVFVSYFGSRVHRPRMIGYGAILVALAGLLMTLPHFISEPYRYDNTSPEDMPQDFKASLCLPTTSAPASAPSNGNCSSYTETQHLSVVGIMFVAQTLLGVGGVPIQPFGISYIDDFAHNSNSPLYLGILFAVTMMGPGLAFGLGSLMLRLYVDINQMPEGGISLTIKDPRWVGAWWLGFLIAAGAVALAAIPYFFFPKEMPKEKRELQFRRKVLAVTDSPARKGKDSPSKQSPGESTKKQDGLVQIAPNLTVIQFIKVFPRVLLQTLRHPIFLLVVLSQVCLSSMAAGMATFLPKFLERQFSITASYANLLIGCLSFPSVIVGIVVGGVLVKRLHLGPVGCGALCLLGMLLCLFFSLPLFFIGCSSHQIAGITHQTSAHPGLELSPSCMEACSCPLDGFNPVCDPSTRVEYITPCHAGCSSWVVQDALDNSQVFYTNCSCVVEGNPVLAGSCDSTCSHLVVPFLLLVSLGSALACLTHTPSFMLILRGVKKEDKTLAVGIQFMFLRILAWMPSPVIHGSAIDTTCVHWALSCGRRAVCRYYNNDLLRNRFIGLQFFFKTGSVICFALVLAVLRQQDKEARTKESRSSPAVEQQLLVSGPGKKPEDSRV
In short: (§1)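 Confluent cells were washed in PBS, then given 1 µM [3H]-E2 17G (OATP1B1, OATP1B3 HEK293) or 1 µM [3H]-E1S (OATP2B1 MDCKII) with 10 µM compound in HBSS pH 7.4 for 3 min at 37°C. Uptake into mock or parental cells was subtracted after protein normalization. Results are % vehicle, mean ± SD of at least three experiments in triplicate.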

[2] = target: T2, Solute carrier organic anion transporter family member 1B1 (Homo sapiens, UniProt Q9Y6L6); test: Inhibition of OATP1B1 (unknown origin) expressed in HEK293 cells assessed as reduction of [3H]estradiol-17beta-glucuronide uptake at 10 uM after 3 mins by beta-counting; type: ADME, cell-based; conditions: hek293, 0.05 h; in short: as §1
T2 sequence (Q9Y6L6 whole entry): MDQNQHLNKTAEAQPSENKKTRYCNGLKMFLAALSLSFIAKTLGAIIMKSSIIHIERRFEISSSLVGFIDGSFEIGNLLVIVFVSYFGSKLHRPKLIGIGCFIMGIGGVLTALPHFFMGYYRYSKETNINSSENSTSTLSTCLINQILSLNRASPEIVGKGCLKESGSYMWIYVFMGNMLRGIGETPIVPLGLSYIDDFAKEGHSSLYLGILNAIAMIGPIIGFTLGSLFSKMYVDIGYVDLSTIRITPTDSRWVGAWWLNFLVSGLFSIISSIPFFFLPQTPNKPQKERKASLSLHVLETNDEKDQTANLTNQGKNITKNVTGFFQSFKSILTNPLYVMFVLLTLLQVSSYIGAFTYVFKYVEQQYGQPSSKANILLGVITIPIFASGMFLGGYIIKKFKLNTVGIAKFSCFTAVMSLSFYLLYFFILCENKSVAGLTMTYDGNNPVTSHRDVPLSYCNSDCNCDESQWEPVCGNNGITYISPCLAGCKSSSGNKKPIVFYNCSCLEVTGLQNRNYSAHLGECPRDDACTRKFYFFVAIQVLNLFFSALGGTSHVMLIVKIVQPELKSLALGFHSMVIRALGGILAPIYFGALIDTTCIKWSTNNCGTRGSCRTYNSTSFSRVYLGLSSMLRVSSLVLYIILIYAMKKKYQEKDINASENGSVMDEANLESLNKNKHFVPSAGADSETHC

[3] = target: T3, Solute carrier organic anion transporter family member 1B3 (Homo sapiens, UniProt Q9NPD5); test: Inhibition of OATP1B3 (unknown origin) expressed in HEK293 cells assessed as reduction of [3H]estradiol-17beta-glucuronide uptake at 10 uM after 3 mins by beta-counting; type: ADME, cell-based; conditions: hek293, 0.05 h; in short: as §1
T3 sequence (Q9NPD5 whole entry): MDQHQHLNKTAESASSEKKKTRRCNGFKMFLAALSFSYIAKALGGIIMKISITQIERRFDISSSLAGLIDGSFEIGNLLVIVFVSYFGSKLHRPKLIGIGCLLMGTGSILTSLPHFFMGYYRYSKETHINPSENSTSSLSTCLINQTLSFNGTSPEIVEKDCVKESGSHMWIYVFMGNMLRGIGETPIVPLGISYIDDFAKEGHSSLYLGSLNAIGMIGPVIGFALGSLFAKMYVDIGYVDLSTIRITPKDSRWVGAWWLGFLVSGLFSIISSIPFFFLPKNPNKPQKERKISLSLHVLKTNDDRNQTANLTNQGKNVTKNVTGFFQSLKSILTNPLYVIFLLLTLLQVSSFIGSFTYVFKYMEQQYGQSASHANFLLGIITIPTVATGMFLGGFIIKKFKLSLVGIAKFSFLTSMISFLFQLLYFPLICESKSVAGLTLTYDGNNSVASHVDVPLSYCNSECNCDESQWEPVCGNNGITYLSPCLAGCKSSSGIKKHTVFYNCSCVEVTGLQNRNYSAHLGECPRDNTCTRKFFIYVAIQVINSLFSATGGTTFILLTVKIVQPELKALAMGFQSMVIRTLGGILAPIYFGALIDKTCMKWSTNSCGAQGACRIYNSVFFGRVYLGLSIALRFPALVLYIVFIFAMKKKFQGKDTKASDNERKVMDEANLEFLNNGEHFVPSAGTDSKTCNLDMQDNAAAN

[4] = target: T2, Solute carrier organic anion transporter family member 1B1; test: Inhibition of OATP1B1 (unknown origin) expressed in HEK293 cells assessed as reduction of [3H]estradiol-17beta-glucuronide uptake after 3 mins by beta-counting; type: ADME, cell-based
In short: (§2)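 Transfected HEK293 (G418) or MDCKII (hygromycin B) cells were co-incubated with 0-100 µM compound and [3H]-E2 17G (1 µM, 0.25 µCi/ml; OATP1B1, OATP1B3) or [3H]-E1S (1 µM; OATP2B1) in HBSS pH 7.4, 3 min at 37°C. OATP-negative uptake was subtracted, and results expressed as % vehicle. Two experiments were run in duplicate. IC50 came from non-linear dose-response fits.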

[5] = target: T3, Solute carrier organic anion transporter family member 1B3; test: Inhibition of OATP1B3 (unknown origin) expressed in HEK293 cells assessed as reduction of [3H]estradiol-17beta-glucuronide uptake after 3 mins by beta-counting; type: ADME, cell-based; in short: as §2
[6] = target: T1, Solute carrier organic anion transporter family member 2B1; test: Inhibition of OATP2B1 (unknown origin) expressed in MDCK2 cells assessed as reduction of [3H]estrone-3-sulfate uptake after 3 mins by beta-counting; type: ADME, cell-based, MDCK-II; in short: as §2

Compound | inhibition (INH) [1] | inhibition (INH) [2] | inhibition (INH) [3] | IC50 [4] | IC50 [5] | IC50 [6]
COc1cc([C@H]2Oc3ccc([C@H]4Oc5cc(O)cc(O)c5C(=O)[C@@H]4O)cc3O[C@@H]2CO)ccc1O [ISOSILYBIN A] | Active | Active | – | – | – | –
COc1cc([C@@H]2Oc3ccc([C@H]4Oc5cc(O)cc(O)c5C(=O)[C@@H]4O)cc3O[C@H]2CO)ccc1O [ISOSILYBIN B] | Active | Active | Active | – | – | –
COc1cc(C2Oc3c(O)cc([C@H]4Oc5cc(O)cc(O)c5C(=O)[C@@H]4O)cc3C2CO)ccc1O (stereo not given in full) [SILICRISTIN] | Active | Not Active | – | 9 µM | 36.4 µM | 3.6 µM
